The values that follow come from PMC11034909 (Advanced therapeutics, 2023).

Data set [1] can be described thus: Body weight of CT26 tumor-bearing mice. It counts as in vivo, mouse. The note with it: doxorubicin 5 mg/kg i.v. days 6, 9, 12, alone or in the combination group. The gist of the method:
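Eight-week-old male and female Balb/c mice received 1×10⁶ CT26 cells s.c. in the right flank. At 50–100 mm³, tumours were randomised into groups of 10 (half female). Doxorubicin 5 mg/kg i.v. was given on days 6, 9 and 12 post-implant, alone or combined with test peptide 5 mg/kg daily. Saline served as negative control. Body weight was recorded daily throughout treatment.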

Data set [2] concerns triple negative breast cancer. As to conditions: cited from earlier work.
In data set [3] the test system is tumor immunogenic cell death (ICD). The note with it: cited from earlier work.
For data set [4] the following is noted: doxorubicin; cited from earlier work.

Turning to `COc1cccc2c1C(=O)c1c(O)c3c(c(O)c1C2=O)C[C@@](O)(C(=O)CO)C[C@@H]3O[C@H]1C[C@H](N)[C@H](O)[C@H](C)O1` [doxorubicin], in data set [1], the “Systemic toxicity (weight loss)” value was “slight systemic toxicity”. For the same compound, the “Effect on CD47 expression” value in data set [2] is recorded as “induced CD47 expression in triple negative breast cancer”. For the same compound, the “Induction of tumor immunogenic cell death” value in data set [3] is “induce tumor immunogenic cell death (ICD)”. Moreover, in data set [4], the Maximum tolerated dose was 5 mg/kg.
